For assay [1], the target named is Human immunodeficiency virus type 1 reverse transcriptase (Human immunodeficiency virus 1) (UniProt Q72547). Nature of the assay: Compound ability to inhibit the production of HIV reverse transcriptase (RT) in culture supernatant of monocytic U937 on at 11 days at a concentration 0.2 uM. The assay is classed as functional. The method, boiled down: (§1)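 HIV-1-infected monocytic U937 cultures were kept up to 14 days with compound. Supernatant RT activity was measured as for CEM-C113, as [³H] cpm/50 µL. % inhibition = 100 − 100 × (cpm of treated samples / cpm of control virus).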

Assay [2] shares this target. Kind of assay: Compound ability to inhibit the production of HIV reverse transcriptase (RT) in culture supernatant of monocytic U937 on at 14 days at a concentration 0.2 uM. The assay is classed as functional. The method, boiled down:
as §1

For assay [3] the target is unchanged. Nature of the assay: Compound ability to inhibit the production of HIV reverse transcriptase (RT) in culture supernatant of CEM-CL13 on at 15 days at a concentration 1 uM. The assay is classed as functional. The method, boiled down: (§2)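 CEM-C113 cells in RPMI 1640 with 5% heat-inactivated FCS and polybrene (2 µg/mL) were plated at 1×10^5 cells/mL with compound in PBS, in triplicate, and infected with HIV-1 LAV-Bru. From day 7, every 3–4 days, fresh medium with or without drug was added and 50 µL supernatant was taken for RT microassay. The RT microassay used poly(rA)-oligo(dT) and (methyl-³H)dTTP for 1 h at 37 °C, with TCA precipitation, read as cpm/50 µL.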

Assay [4] has the same target. Nature of the assay: Compound ability to inhibit the production of HIV reverse transcriptase (RT) in culture supernatant of CEM-CL13 on at 22 days at a concentration 1 uM. The assay is classed as functional. In outline:
as §2

Assay [5] shares this target. Nature of the assay: Compound ability to inhibit the production of HIV reverse transcriptase (RT) in culture supernatant of CEM-CL13 on at 7 days at a concentration 1 uM. The assay is classed as functional. In outline:
as §2

The target is the same in assay [6]. Kind of assay: Percent inhibition measured as the production of HIV reverse transcriptase (RT) in culture supernatant of monocytic U937 on at 14 days at a concentration 0.2 uM. In kind it is functional. In outline:
(§3)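 U937 cells in RPMI 1640 with 5% heat-inactivated FCS, penicillin, streptomycin and polybrene (2 μg/mL), 37 °C, 5% CO2. Infected with HIV-1 LAV-Bru; compounds diluted in PBS. 50 μL supernatant aliquots were assayed for RT: 1 h, 37 °C, pH 7.8, Mg2+, poly(rA)-oligo(dT), [3H]dTTP, TCA-pyrophosphate stop, filter counting. % inhibition = 100 − 100 × (treated cpm / virus-control cpm).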

Assay [7] shares this target. Kind of assay: Percent inhibition measured as the production of HIV reverse transcriptase (RT) in culture supernatant of monocytic U937 on at 7 days at a concentration 0.2 uM. The assay is classed as functional. The method, boiled down: as §3
The target is the same in assay [8]. Kind of assay: Compound ability to inhibit the production of HIV reverse transcriptase (RT) in culture supernatant of monocytic U937 on at 14 days at a concentration 5 uM. In kind it is functional. In outline:
as §1

Assay [9] has the same target. Nature of the assay: Compound ability to inhibit the production of HIV reverse transcriptase (RT) in culture supernatant of CEM-CL13 on at 7 days at a concentration 5 uM. In kind it is functional. The method, boiled down:
as §2

For assay [10] the target is unchanged. Nature of the assay: Percent inhibition measured as the production of HIV reverse transcriptase (RT) in culture supernatant of monocytic U937 on at 11 days at a concentration 5 uM. The assay is classed as functional. The method, boiled down:
as §3

The target is the same in assay [11]. Kind of assay: Percent inhibition measured as the production of HIV reverse transcriptase (RT) in culture supernatant of monocytic U937 on at 7 days at a concentration 5 uM. In kind it is functional. The method, boiled down: as §3
For assay [12] the target is unchanged. As to conditions: at 25 µM.
The target is the same in assay [13]. Nature of the assay: Compounds were evaluated for anti-RT activity by MTT dose and %protection was reported at 7 days of culture. The method, boiled down:
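HIV-1 was preincubated with compound at 25 µM for 60 min at 37 °C, pelleted, and added to CEM-C113 cells (1×10^5 cells/mL) for 60 min at 37 °C. Medium was then replaced without compound. At days 7 and 9, viability was read by MTT assay on 100 µL of cell suspension.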

By inhibition is commonly meant the percentage by which the read-out fell short of the control. For the molecule `CCCCCCCCCCCCCCCCOP(=O)(OC[C@H]1OC(O)[C@H](O)[C@@H](O)[C@@H]1O)OC[C@H]1OC(n2cc(C)c(=O)[nH]c2=O)C[C@@H]1N=[N+]=[N-]` (some centres undefined), the Activity (c.p.m. 50ul-1) in [1] was 178000; in assay [2], 16000; in [3], 750; in assay [4] it was 33000; in assay [5], 2600. Besides, the inhibition amounted to 14% in [6] and 0% in [7].
In the case of `Cc1cn([C@H]2C[C@H](N=[N+]=[N-])[C@@H](COP(=O)(O)OC[C@H]3OC(O)[C@@H](O)[C@@H](O)[C@@H]3O)O2)c(=O)[nH]c1=O` (some centres undefined), the Activity (c.p.m. 50ul-1) in [8] was 24000; in assay [9], 1500. Besides, the inhibition in assay [10] was 0%; in assay [11], 46%; in assay [12] it was 0%.
For the molecule `CCCCCCCCCCCCCCCCOP(=O)(OC[C@H]1OC(O)[C@@H](O)[C@@H](O)[C@@H]1O)OC[C@H]1OC(n2cc(C)c(=O)[nH]c2=O)C[C@@H]1N=[N+]=[N-]` (some centres undefined), the Activity (c.p.m. 50ul-1) in assay [1] was found to be 227000; in assay [2], 27000; in assay [3] it was 500; in [4], 3900; in [5], 2000. The inhibition in [6] and in assay [7] was 0% in each case.
As to `Cc1cn([C@H]2C[C@H](N=[N+]=[N-])[C@@H](COP(=O)(O)OCCO[C@H]3O[C@H](CO)[C@@H](O)[C@H](O)[C@@H]3O)O2)c(=O)[nH]c1=O`, the Activity (c.p.m. 50ul-1) in [8] was 23000; in assay [9], 1670. Further, the inhibition in assay [10] came out at 0%; in assay [11], 20%; in assay [12], 41%.
In the case of `Cc1cn([C@H]2C[C@H](N=[N+]=[N-])[C@@H](CO)O2)c(=O)[nH]c1=O` [ZIDOVUDINE], the Activity (c.p.m. 50ul-1) was determined as 33000 in assay [8]; 152000 in assay [1]; 60000 in [2]; 600 in assay [3]; 1700 in assay [4]; 100 in assay [5]. The Activity (c.p.m. 50ul-1) in assay [9] was found to be 900. In addition, the inhibition in assay [10] was 18%; in [6], 0%; in assay [7], 91%; in [11] it was 86%; in assay [12], 0%.
For the molecule `CCCCCCCCCCCCCCCCOP(=O)(OCCO[C@H]1O[C@H](CO)[C@@H](O)[C@H](O)[C@@H]1O)OCC1OC(n2cc(C)c(=O)[nH]c2=O)CC1N=[N+]=[N-]` (some centres undefined), the Activity (c.p.m. 50ul-1) stood at 131000 in [1]; 30000 in assay [2]; 5500 in assay [3]; 48000 in [4]; 6000 in assay [5]. The inhibition in assay [6] and in assay [7] was 0% each time.
Regarding `Cc1cn([C@H]2C[C@H](N=[N+]=[N-])[C@@H](COP(=O)(O)OC[C@H]3OC(O)[C@H](O)[C@@H](O)[C@@H]3O)O2)c(=O)[nH]c1=O` (some centres undefined), the figures for the Activity (c.p.m. 50ul-1) in [8] and in assay [9] were 31400 and 1100, respectively. Also, the figures for the inhibition in [10], in [11] and in assay [12] were 0%, 43% and 0%, respectively. Besides, the Protection in assay [13] was found to be 36%.

(Values after ChEMBL document CHEMBL1125259, “Lipophilic glycosyl phosphotriester derivatives of AZT: synthesis, NMR transmembrane transport study, and antiviral activity” (1991).)
